Test results as given in ChEMBL document CHEMBL4184148 (Bioorg Med Chem Lett, 2017).

Experiments:
[1] = system: Tyrosine-protein kinase ABL1 (Homo sapiens), P00519 [Q252H]; test: Binding affinity to human non-phosphorylated ABL1 Q252H mutant (S229 to K512 residues) expressed in HEK293 cells at 1 uM by Kinomescan method relative to control; assay type: cell-based
[2] = target: Activin receptor type-2B (Homo sapiens) (UniProt Q13705); test: Binding affinity to wild-type human ACVR2B (H169 to D504 residues) expressed in Escherichia coli BL21 at 1 uM by Kinomescan method relative to control
[3] = target: Bone morphogenetic protein receptor type-1A (Homo sapiens) (UniProt P36894); test: Binding affinity to wild-type human partial length BMPR1A (Q214 to I532 residues) expressed in Escherichia coli BL21 at 1 uM by Kinomescan method relative to control
[4] = target: Serine/threonine-protein kinase Chk1 (Homo sapiens) (UniProt O14757); test: Binding affinity to wild-type human partial length CHEK1 (M1 to G289 residues) expressed in Escherichia coli BL21 at 1 uM by Kinomescan method relative to control
[5] = target: Casein kinase I isoform delta (Homo sapiens) (UniProt P48730); test: Binding affinity to wild-type human full length CSNK1D (M1 to K409 residues) expressed in Escherichia coli BL21 at 1 uM by Kinomescan method relative to control
Method in brief: (§1)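 Run as one kinome-wide competition binding panel with each compound at a single fixed concentration. Results were plotted as a kinome-wide selectivity map.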

[6] = target: Dual specificity tyrosine-phosphorylation-regulated kinase 1A (Homo sapiens) (UniProt Q13627); test: Binding affinity to wild-type human partial length DYRK1A (H129 to S509 residues) expressed in HEK293 cells at 1 uM by Kinomescan method relative to control; assay type: cell-based
[7] = system: Epidermal growth factor receptor (Homo sapiens), P00533 [UNDEFINED MUTATION]; test: Binding affinity to human partial length EGFR L747-S752del/P753S mutant expressed in Escherichia coli BL21 at 1 uM by Kinomescan method relative to control
[8] = system: Epidermal growth factor receptor (Homo sapiens), P00533 [T790M]; test: Binding affinity to human partial length EGFR T790M mutant (R669 to G1022 residues) expressed in HEK293 cells at 1 uM by Kinomescan method relative to control; assay type: cell-based
[9] = target: Ephrin type-B receptor 3 (Homo sapiens) (UniProt P54753); test: Binding affinity to wild-type human partial length EPHB3 (Q599 to T928 residues) expressed in Escherichia coli BL21 at 1 uM by Kinomescan method relative to control
[10] = target: Fibroblast growth factor receptor 1 (Homo sapiens) (UniProt P11362); test: Binding affinity to wild-type human partial length FGFR1 (P357 to V669 residues) expressed in Escherichia coli BL21 at 1 uM by Kinomescan method relative to control
[11] = target: Homeodomain-interacting protein kinase 1 (Homo sapiens) (UniProt Q86Z02); test: Binding affinity to wild-type human partial length HIPK1 (M146 to I555 residues) expressed in HEK293 cells at 1 uM by Kinomescan method relative to control; assay type: cell-based
[12] = target: Mitogen-activated protein kinase 8 (Homo sapiens) (UniProt P45983); test: Binding affinity to wild-type human full length JNK1 (M1 to Q384 residues) expressed in HEK293 cells at 1 uM by Kinomescan method relative to control; assay type: cell-based; method in brief: as §1
[13] = target: Mitogen-activated protein kinase kinase kinase 2 (Homo sapiens) (UniProt Q9Y2U5); test: Binding affinity to wild-type human partial length MAP3K2 (S315 to H619 residues) expressed in HEK293 cells at 1 uM by Kinomescan method relative to control; assay type: cell-based
[14] = system: Hepatocyte growth factor receptor (Homo sapiens), P08581 [M1250T]; test: Binding affinity to human partial length MET M1250T mutant (D1010 to S1367 residues) expressed in Escherichia coli BL21 at 1 uM by Kinomescan method relative to control
[15] = target: Mitogen-activated protein kinase kinase kinase 11 (Homo sapiens) (UniProt Q16584); test: Binding affinity to wild-type human partial length MLK3 (I77 to W399 residues) expressed in Escherichia coli BL21 at 1 uM by Kinomescan method relative to control
[16] = target: Muscle, skeletal receptor tyrosine-protein kinase (Homo sapiens) (UniProt O15146); test: Binding affinity to wild-type human partial length MUSK (M553 to V869 residues) expressed in Escherichia coli BL21 at 1 uM by Kinomescan method relative to control
[17] = system: Phosphatidylinositol 4,5-bisphosphate 3-kinase catalytic subunit alpha isoform (Homo sapiens), P42336 [I800L]; test: Binding affinity to human partial length PIK3CA I800L mutant (R108 to N1068 residues) expressed in HEK293 cells at 1 uM by Kinomescan method relative to control; assay type: cell-based
[18] = target: cAMP-dependent protein kinase catalytic subunit PRKX (Homo sapiens) (UniProt P51817); test: Binding affinity to wild-type human partial length PRKX (M1 to F358 residues) expressed in Escherichia coli BL21 at 1 uM by Kinomescan method relative to control
[19] = system: Proto-oncogene tyrosine-protein kinase receptor Ret (Homo sapiens), P07949 [V804M]; test: Binding affinity to human partial length RET V804M mutant (E713 to D1014 residues) expressed in Escherichia coli BL21 at 1 uM by Kinomescan method relative to control
[20] = target: Serine/threonine-protein kinase RIO3 (Homo sapiens) (UniProt O14730); test: Binding affinity to wild-type human full length RIOK3 (M1 to E519 residues) expressed in Escherichia coli BL21 at 1 uM by Kinomescan method relative to control
Method in brief: (§2)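 Kinome-wide competition binding panel run by an outside provider, with each compound tested at a single concentration. Activity is read against the kinase panel.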

[21] = target: Receptor-interacting serine/threonine-protein kinase 1 (Homo sapiens) (UniProt Q13546); test: Binding affinity to wild-type human partial length RIPK1 (M1 to K305 residues) expressed in Escherichia coli BL21 at 1 uM by Kinomescan method relative to control
[22] = target: Serine/threonine-protein kinase SIK2 (Homo sapiens) (UniProt Q9H0K1); test: Binding affinity to wild-type human full length SIK2 (M1 to N926 residues) expressed in Escherichia coli BL21 at 1 uM by Kinomescan method relative to control; method in brief: as §2
[23] = target: Dual specificity testis-specific protein kinase 1 (Homo sapiens) (UniProt Q15569); test: Binding affinity to wild-type human full length TESK1 (R37 to S626 residues) expressed in Escherichia coli BL21 at 1 uM by Kinomescan method relative to control; method in brief: as §2
[24] = target: Serine/threonine-protein kinase ULK3 (Homo sapiens) (UniProt Q6PHR2); test: Binding affinity to wild-type human partial length ULK3 (M1 to Q290 residues) expressed in HEK293 cells at 1 uM by Kinomescan method relative to control; assay type: cell-based
[25] = target: Mitogen-activated protein kinase kinase kinase 19 (Homo sapiens) (UniProt Q56UN5); test: Binding affinity to wild-type human partial length YSK4 (T1019 to H1328 residues) expressed in HEK293 cells at 1 uM by Kinomescan method relative to control; assay type: cell-based

Chain of Phosphatidylinositol 4,5-bisphosphate 3-kinase catalytic subunit alpha isoform (Homo sapiens), P42336 [I800L] (P42336 whole entry I800L, the tested form may be a part, canonical isoform): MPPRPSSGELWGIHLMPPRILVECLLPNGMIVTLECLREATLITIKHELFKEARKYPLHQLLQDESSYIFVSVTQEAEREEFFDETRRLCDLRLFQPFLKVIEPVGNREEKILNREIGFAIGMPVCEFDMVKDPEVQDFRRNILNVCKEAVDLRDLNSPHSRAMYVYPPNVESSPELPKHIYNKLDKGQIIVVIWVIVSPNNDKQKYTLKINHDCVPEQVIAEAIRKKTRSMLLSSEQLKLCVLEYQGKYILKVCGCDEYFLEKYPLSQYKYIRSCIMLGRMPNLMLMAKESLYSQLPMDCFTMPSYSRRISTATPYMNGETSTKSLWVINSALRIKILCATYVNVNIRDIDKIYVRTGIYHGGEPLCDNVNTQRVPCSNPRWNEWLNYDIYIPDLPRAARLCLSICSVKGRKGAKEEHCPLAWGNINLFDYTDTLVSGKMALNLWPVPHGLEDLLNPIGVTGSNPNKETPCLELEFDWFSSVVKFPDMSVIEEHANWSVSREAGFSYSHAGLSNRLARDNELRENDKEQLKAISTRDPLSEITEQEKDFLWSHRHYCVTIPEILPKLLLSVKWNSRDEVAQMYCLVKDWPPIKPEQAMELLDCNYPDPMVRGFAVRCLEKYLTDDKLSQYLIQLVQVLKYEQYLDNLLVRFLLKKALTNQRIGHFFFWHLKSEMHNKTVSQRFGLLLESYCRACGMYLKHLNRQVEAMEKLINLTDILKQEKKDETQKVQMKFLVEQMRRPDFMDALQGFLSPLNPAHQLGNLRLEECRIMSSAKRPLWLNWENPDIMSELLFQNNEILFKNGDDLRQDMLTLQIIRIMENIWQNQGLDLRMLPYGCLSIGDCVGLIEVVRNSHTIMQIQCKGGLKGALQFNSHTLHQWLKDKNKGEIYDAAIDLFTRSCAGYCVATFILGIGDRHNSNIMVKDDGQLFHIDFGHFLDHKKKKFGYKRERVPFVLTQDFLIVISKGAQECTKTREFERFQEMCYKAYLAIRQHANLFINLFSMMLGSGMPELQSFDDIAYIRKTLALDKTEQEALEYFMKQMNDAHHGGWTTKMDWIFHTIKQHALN
Chain of Mitogen-activated protein kinase kinase kinase 2 (Homo sapiens) (Q9Y2U5 whole entry, the tested form may be a part): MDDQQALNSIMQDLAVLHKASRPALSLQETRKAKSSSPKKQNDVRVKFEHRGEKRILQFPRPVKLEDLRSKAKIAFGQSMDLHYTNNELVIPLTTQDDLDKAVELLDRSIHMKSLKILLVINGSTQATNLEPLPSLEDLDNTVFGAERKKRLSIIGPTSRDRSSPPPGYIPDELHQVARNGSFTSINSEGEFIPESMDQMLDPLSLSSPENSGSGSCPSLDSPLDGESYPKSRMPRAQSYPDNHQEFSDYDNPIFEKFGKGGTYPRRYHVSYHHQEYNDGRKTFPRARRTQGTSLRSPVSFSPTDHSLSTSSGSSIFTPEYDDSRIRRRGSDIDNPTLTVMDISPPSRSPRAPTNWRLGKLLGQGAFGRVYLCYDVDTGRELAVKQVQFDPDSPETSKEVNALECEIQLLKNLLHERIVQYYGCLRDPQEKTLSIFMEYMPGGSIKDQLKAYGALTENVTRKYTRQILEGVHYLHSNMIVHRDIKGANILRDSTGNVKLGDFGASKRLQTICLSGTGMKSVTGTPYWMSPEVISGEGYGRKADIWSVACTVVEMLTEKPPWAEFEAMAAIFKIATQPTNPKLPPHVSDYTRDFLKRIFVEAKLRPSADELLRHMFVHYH
Chain of Activin receptor type-2B (Homo sapiens) (Q13705 whole entry, the tested form may be a part): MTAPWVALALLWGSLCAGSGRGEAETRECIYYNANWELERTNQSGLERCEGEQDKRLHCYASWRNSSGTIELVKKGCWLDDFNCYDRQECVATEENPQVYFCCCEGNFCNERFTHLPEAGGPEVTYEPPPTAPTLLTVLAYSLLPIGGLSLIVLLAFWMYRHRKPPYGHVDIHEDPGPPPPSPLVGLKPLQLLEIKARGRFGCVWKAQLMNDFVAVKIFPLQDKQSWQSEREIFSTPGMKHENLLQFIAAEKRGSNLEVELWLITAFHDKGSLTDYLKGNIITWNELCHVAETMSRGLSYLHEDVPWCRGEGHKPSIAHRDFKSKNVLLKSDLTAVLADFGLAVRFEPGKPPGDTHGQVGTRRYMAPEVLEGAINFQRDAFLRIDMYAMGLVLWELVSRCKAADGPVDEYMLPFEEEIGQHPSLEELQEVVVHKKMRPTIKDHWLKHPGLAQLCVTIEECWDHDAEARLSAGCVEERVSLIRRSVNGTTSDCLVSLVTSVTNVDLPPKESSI
Chain of Serine/threonine-protein kinase Chk1 (Homo sapiens) (O14757 whole entry, the tested form may be a part, canonical isoform): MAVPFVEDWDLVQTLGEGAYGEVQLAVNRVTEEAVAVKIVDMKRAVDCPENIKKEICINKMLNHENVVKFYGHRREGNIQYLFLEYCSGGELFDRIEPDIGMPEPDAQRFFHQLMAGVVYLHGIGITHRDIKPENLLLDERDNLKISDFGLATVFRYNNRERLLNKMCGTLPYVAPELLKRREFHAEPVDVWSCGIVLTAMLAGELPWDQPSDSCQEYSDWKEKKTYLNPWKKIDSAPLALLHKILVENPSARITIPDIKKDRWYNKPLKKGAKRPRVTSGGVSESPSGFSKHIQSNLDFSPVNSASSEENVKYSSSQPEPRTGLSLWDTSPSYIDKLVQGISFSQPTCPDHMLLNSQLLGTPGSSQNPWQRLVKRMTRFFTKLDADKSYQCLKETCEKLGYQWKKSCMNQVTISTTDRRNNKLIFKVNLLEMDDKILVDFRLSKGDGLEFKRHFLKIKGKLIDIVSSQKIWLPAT
Chain of Homeodomain-interacting protein kinase 1 (Homo sapiens) (Q86Z02 whole entry, looked up, the tested form may be a part): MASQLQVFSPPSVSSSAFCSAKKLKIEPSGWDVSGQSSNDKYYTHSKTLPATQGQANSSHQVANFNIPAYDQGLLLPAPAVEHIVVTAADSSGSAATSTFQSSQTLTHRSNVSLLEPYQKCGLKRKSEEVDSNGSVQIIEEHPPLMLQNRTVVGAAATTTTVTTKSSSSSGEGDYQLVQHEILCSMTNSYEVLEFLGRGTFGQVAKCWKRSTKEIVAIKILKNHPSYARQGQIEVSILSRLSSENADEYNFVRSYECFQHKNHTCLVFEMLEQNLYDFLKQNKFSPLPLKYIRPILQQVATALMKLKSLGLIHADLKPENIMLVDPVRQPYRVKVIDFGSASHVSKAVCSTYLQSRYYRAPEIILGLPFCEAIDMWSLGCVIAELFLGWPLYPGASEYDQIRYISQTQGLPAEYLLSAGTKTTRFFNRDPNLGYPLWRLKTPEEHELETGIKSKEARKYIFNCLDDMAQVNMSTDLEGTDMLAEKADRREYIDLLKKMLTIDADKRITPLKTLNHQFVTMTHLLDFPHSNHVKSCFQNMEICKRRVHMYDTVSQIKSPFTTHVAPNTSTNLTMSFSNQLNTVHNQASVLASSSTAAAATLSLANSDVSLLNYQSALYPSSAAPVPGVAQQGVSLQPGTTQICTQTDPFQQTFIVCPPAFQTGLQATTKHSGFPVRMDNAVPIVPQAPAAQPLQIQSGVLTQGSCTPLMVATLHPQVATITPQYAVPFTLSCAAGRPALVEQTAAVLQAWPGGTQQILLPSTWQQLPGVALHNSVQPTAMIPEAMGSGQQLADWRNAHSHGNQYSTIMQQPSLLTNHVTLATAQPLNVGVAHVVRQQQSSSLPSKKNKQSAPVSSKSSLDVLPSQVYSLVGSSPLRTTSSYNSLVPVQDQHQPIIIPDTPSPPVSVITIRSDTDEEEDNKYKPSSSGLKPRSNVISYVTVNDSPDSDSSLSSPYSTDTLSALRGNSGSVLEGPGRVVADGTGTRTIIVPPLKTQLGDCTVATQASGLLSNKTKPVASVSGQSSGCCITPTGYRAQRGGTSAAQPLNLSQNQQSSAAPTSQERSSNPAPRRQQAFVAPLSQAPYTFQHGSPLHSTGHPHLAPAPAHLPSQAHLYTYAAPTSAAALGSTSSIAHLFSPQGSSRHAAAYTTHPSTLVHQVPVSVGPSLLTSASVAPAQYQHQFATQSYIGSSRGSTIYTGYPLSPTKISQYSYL
Chain of Casein kinase I isoform delta (Homo sapiens) (P48730 whole entry, looked up, the tested form may be a part, canonical isoform): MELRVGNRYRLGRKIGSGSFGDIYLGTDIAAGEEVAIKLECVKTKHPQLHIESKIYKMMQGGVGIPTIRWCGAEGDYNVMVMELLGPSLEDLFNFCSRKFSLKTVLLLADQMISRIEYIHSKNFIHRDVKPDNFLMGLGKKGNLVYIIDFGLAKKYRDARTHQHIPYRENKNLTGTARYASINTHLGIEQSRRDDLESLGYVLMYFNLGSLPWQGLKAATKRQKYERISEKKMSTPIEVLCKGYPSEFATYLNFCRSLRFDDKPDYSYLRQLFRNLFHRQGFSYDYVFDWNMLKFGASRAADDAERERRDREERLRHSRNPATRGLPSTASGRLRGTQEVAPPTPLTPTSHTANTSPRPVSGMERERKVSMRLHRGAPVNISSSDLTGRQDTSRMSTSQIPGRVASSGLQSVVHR
Chain of Serine/threonine-protein kinase RIO3 (Homo sapiens) (O14730 whole entry, the tested form may be a part): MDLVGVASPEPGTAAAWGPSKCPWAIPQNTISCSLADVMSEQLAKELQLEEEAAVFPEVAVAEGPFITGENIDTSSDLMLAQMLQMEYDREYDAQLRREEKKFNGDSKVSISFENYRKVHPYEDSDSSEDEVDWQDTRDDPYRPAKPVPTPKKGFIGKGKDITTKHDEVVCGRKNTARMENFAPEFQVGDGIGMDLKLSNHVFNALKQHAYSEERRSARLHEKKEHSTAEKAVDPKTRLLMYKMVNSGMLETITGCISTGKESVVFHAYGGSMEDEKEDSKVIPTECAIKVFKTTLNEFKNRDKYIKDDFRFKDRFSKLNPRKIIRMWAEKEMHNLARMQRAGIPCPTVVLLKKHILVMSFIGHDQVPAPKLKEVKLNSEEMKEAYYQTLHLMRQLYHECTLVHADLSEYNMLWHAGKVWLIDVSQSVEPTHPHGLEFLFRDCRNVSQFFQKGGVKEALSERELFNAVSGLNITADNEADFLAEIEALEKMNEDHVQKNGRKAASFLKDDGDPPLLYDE

SMILES | Activity [1] [%] | Activity [2] [%] | Activity [3] [%] | Activity [4] [%] | Activity [5] [%] | Activity [6] [%] | Activity [7] [%] | Activity [8] [%] | Activity [9] [%] | Activity [10] [%] | Activity [11] [%] | Activity [12] [%] | Activity [13] [%] | Activity [14] [%] | Activity [15] [%] | Activity [16] [%] | Activity [17] [%] | Activity [18] [%] | Activity [19] [%] | Activity [20] [%] | also measured
C=CC(=O)Nc1ccc(C(=O)Nc2ccc(Nc3ncc4c(n3)N(C)c3ccc(C)cc3C(=O)N4C)cc2)cc1 | 68 | 100 | 82 | 100 | 86 | 96 | 99 | 79 | 89 | 84 | 87 | 85 | 85 | 93 | 83 | 96 | 76 | 100 | 68 | 75 | Activity [21]: 100%; Activity [22]: 89%; Activity [23]: 100%; Activity [24]: 93%; Activity [25]: 72%
CCC(=O)Nc1ccc(C(=O)Nc2ccc(Nc3ncc4c(n3)N(C)c3ccc(C)cc3C(=O)N4C)cc2)cc1 | 64 | 100 | 100 | 87 | 95 | 73 | 87 | 78 | 88 | 82 | 67 | 75 | 66 | 93 | 95 | 95 | 78 | 80 | 70 | 84 | Activity [21]: 86%; Activity [22]: 78%; Activity [23]: 100%; Activity [24]: 77%; Activity [25]: 77%
